pIC50: −log10 of the molar value. Blank lines part the entries; values can stand above or below the compound they belong to. Active and inactive are the calls of the source. The rule behind the calls is not given here.
Columns and labels:
[1] = biological target: T1, StAR-related lipid transfer protein 3 (Homo sapiens, UniProt Q14849); assay: Inhibition of recombinant human His-tagged StAR-related lipid transfer protein 3 START domain expressed in Escherichia coli BL21(DE3) cells assessed as reduction of protein interaction with cholesterol using 3-hexanoyl-NBD Cholesterol as substrate incubated for 5 mins by competition binding fluorescent assay
T1 sequence (Q14849 whole entry): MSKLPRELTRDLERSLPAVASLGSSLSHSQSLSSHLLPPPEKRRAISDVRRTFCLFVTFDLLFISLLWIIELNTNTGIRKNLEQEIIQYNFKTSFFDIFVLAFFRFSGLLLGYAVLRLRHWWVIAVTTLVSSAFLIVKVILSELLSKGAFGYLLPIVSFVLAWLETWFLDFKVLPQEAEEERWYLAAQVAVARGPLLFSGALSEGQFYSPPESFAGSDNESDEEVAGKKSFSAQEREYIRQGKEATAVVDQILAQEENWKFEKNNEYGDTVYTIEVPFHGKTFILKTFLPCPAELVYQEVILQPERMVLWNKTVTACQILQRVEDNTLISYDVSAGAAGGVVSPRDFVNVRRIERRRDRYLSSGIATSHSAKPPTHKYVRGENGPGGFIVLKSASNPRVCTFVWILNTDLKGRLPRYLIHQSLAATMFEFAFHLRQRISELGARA
How it was run: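 Competition binding fluorescent assay of cholesterol binding to STARD3, adapted from Tsujishita and Hurley; STARD3 used at 5 μM, selected from a binding titration curve as giving 55.9% completely bound state; IC50 determined.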

[2] = biological target: T2, StAR-related lipid transfer protein 3 (Homo sapiens) (UniProt Q14849); assay: Inhibition of STARD3 in human MDA-MB-231 cells assessed as increase in phosphorylated FAK protein level at Tyr397 residue at 100 uM incubated for 48 hrs by Western blot analysis; assay type: cell-based
T2 sequence (whole entry): T1 sequence (Q14849 whole entry)
How it was run: (§1)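 MDA-MB-231 cells treated with 100 μM inhibitor for 24 and 48 h; total FAK and pTyr397-FAK levels assessed by Western blot against untreated cells.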

[3] = system: MCF7; assay: Antiproliferative activity against human MCF7 cells after 96 hrs by Cell Titer-Glo based luminescence assay; assay type: functional; conditions: MCF7, 96 h
[4] = biological target: T3, StAR-related lipid transfer protein 3 (Mus musculus) (UniProt Q61542); assay: Induction of STARD3 degradation in cycloheximide treated mouse NIH/3T3 cells at 100 uM incubated for 24 hrs followed by addition of cycloheximide and measured after 12 hrs by Western blot analysis
T3 sequence (whole entry): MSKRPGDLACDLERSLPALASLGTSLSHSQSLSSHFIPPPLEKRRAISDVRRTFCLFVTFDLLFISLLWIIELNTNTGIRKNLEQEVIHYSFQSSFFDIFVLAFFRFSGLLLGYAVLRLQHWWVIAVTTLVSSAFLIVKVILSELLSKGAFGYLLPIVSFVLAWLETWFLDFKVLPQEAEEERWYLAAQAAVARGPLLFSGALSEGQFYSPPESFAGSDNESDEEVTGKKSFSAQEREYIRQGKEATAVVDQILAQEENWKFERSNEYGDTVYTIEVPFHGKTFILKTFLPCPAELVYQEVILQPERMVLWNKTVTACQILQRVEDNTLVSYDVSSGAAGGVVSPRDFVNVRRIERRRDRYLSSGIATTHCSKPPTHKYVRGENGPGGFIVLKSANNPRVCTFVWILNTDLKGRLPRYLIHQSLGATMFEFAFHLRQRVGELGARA
How it was run: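 NIH3T3 fibroblasts pretreated with 100 μM inhibitor for 24 h, then given cycloheximide 10 μg/mL and harvested at timed points (hours); STARD3 protein followed by Western blot to track degradation kinetics.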

[5] = biological target: T2, StAR-related lipid transfer protein 3 (Homo sapiens); assay: Inhibition of STARD3 in human MDA-MB-231 cells assessed as increase in FAK protein level at 100 uM incubated for 24 hrs by Western blot analysis; assay type: cell-based; how it was run: as §1
[6] = system: MDA-MB-231; assay: Anticlonogenic activity against human MDA-MB-231 cells assessed as reduction in cell proliferation after 10 days with replacement of medium for every 3 days by crystal violet staining based visual analysis; assay type: functional
How it was run: (§2)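 MCF7, MDA-MB-231 and HCT-116 cells treated with a range of inhibitor concentrations, grown until colonies became visible; colony forming efficiency scored by visual inspection.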

[7] = system: MCF7; assay: Anticlonogenic activity against human MCF7 cells assessed as reduction in cell proliferation after 10 days with replacement of medium for every 3 days by crystal violet staining based visual analysis; assay type: functional; how it was run: as §2
[8] = biological target: T2, StAR-related lipid transfer protein 3 (Homo sapiens); assay: Inhibition of STARD3 in human MDA-MB-231 cells assessed as increase in phosphorylated FAK protein level at Tyr397 residue at 100 uM incubated for 24 hrs by Western blot analysis; assay type: cell-based; how it was run: as §1
[9] = biological target: T2, StAR-related lipid transfer protein 3 (Homo sapiens); assay: Inhibition of STARD3 in human MDA-MB-231 cells assessed as increase in FAK protein level at 100 uM incubated for 48 hrs by Western blot analysis; assay type: cell-based; how it was run: as §1
[10] = system: MDA-MB-231; assay: Antiproliferative activity against human MDA-MB-231 after 96 hrs by Cell Titer-Glo based luminescence assay; assay type: functional; conditions: MDA-MB-231, 96 h
[11] = system: HCT-116; assay: Anticlonogenic activity against human HCT116 cells assessed as reduction in cell proliferation after 10 days with replacement of medium for every 3 days by crystal violet staining based visual analysis; assay type: functional; how it was run: as §2
[12] = system: HCT-116; assay: Antiproliferative activity against human HCT116 cells after 96 hrs by Cell Titer-Glo based luminescence assay; assay type: functional; conditions: HCT-116, 96 h
[13] = system: NIH3T3; assay: Effect on STARD3 mRNA level in mouse NIH/3T3 cells at 0 to 100 uM incubated for 48 hrs by RT-PCR method; assay type: ADME, cell-based; conditions: nih3t3, 48 h
How it was run: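 NIH3T3 fibroblasts exposed to two inhibitor concentrations for 48 h; STARD3 mRNA level then measured.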

pIC50 [1]: < 4.00
Compound: O=C(COC(=O)c1ccc(-c2ccc(O)cc2)cc1)NCc1ccc(F)cc1

pIC50 [1]: < 4.00
Compound: O=C(/C=C/c1ccccc1F)Nc1ccc(N2CCNC(=O)C2)c(Cl)c1

inhibition [2]: Active | pIC50 [3]: 3.98 | Activity [4]: Active | pIC50 [1]: 4.46 | inhibition [5]: Active | inhibition [8]: Active | inhibition [9]: Active | pIC50 [10]: 4.30 | pIC50 [12]: 4.15
Compound: O=c1nc(/C=C/c2ccc(O)c([N+](=O)[O-])c2)[nH]c2c1CCN(Cc1ccccc1)C2
Activity [6]: Dose-dependent effect | Activity [7]: Dose-dependent effect | Activity [11]: Dose-dependent effect | Activity [13]: Non-Toxic

pIC50 [1]: < 4.00
Compound: O=C1CN(c2ccc(NC(=O)c3csc(-c4cccc(Cl)c4)n3)cn2)CCN1

Reference: ChEMBL document CHEMBL4433212, “First-of-its-kind STARD3 Inhibitor: In Silico Identification and Biological Evaluation as Anticancer Agent” (ACS Med Chem Lett, 2019)
